As usually defined, the IC30 is the point of the concentration-response curve where the effect stands at 30%. A lower IC30 goes with greater potency. The IC50 is the concentration that inhibits the measured activity by half.

Each structure is given as a SMILES string.

For test [1], the system named is Nucleic Acid. Put plainly: Compound was tested for its binding affinity towards calf thymus DNA. The test is classed as nucleic-acid assay. Conditions: Bos taurus; call rule not given here. The procedure, abridged:
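Calf thymus DNA concentration set using a molar extinction coefficient of 13,200 M^-1 cm^-1. Binding was followed by recording UV–vis spectra.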

Test [2] deals with HT-29. The experiment in a line: (§1) Compound was tested for cytotoxicity against HT-29 human solid tumor cell line. Format: functional, cell-based. In a few lines: (§2)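 MTT assay: drugs added 24 h after plating at nine concentrations; cells grown 72 h with drug, then MTT (2.5 mg/mL solution in PBS) added for 3 h. Formazan dissolved in DMSO, absorbance read at 570 nm. IC50 taken from dose/inhibition curves.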

In test [3] the test system is Caov-3 cell line. The experiment in a line: (§3) Compound was tested for cytotoxicity against CaOv3 human solid tumor cell line. The test is classed as functional, cell-based. The procedure, abridged:
as §2

Test [4] deals with A549. The experiment in a line: (§4) Compound was tested for cytotoxicity against A-549 human solid tumor cell line. The test is classed as functional, cell-based. The procedure, abridged: as §2
Test [5] has as its system Nucleic Acid. The experiment in a line: Compound was tested for its binding affinity towards poly(AT). Format: nucleic-acid assay. The procedure, abridged:
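Double-stranded poly(dA-dT)·poly(dA-dT) concentration set using a molar extinction coefficient of 13,900 M^-1 cm^-1. Binding was followed by recording UV–vis spectra.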

The subject of test [6] is Nucleic Acid. The experiment in a line: Compound was tested for its binding affinity towards poly(GC). The test is classed as nucleic-acid assay. In a few lines:
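Double-stranded poly(dG-dC)·poly(dG-dC) concentration set using a molar extinction coefficient of 13,200 M^-1 cm^-1. Binding was followed by recording UV–vis spectra.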

The subject of test [7] is MCF7. Put plainly: (§5) Compound was tested for cytotoxicity against MCF-7 human solid tumor cell line. Format: functional, cell-based. The procedure, abridged:
as §2

The subject of test [8] is Caov-3 cell line. Put plainly: Compound was tested for cytotoxicity against CaOv3 human solid tumor cell line; NA=Not active. Format: functional, cell-based. In a few lines:
(§6)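 MTT assay on adherent solid tumor lines. Drug added 24 h after plating at nine concentrations, then 72 h growth with drug. MTT (2.5 mg/mL solution in PBS) added for 3 h, medium aspirated, formazan dissolved in DMSO, absorbance read at 570 nm. IC50 taken from dose/inhibition curves.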

For test [9], the system named is MCF7. Put plainly: Compound was tested for cytotoxicity against MCF-7 human solid tumor cell line; NA=Not active. Format: functional, cell-based. The procedure, abridged:
as §6

Test [10] has as its system Caov-3 cell line. Described as §3. The test is classed as functional. In a few lines:
as §2

Test [11] has as its system HT-29. The description is as §1. Format: functional.
The test system of test [12] is MCF7. The test is described as §5. The test is classed as functional.
For test [13], the system named is A549. The description is as §4. Format: functional.

For the compound `COc1cc2c(ccc3c4cc(OC)c(OC)cc4c[n+](C)c23)cc1O` [FAGARONINE], the K with Nucleic Acid [1] was found to be 1e+06 M⁻¹; in the test on Nucleic Acid [5], 1e+06 M⁻¹; with Nucleic Acid [6], 1.1e+06 M⁻¹. In the test on HT-29 [2], this compound showed an IC30 of 9000 nM. The IC50 in the test on Caov-3 cell line [3] was determined as 500 nM; in the test with A549 [4], 100 nM; with MCF7 [7] it was 4000 nM.

Turning to `CCOc1cc2c3cc(OC)c(OC)cc3c[n+](C)c2c2cc(OC)c(O)cc12.[I-]`, the K amounted to 250000 M⁻¹ in the test on Nucleic Acid [1], 300000 M⁻¹ with Nucleic Acid [5] and 60000 M⁻¹ in the test with Nucleic Acid [6]. The compound also registered an IC30 with HT-29 [2] of 5000 nM. In addition, the IC50 result in the test with Caov-3 cell line [8] and with MCF7 [9] was “Not Active” each time.

`CCOc1cc2c3cc(OC)c(OC)cc3c[n+](C)c2c2cc(OC)c(OC)cc12`: the IC30 in the test with Caov-3 cell line [10] was found to be 500 nM; with HT-29 [2] it was 2000 nM. Besides, the K in the test on Nucleic Acid [1] is 250000 M⁻¹; in the test with Nucleic Acid [5], 2.5e+06 M⁻¹; in the test with Nucleic Acid [6] it was 100000 M⁻¹. Further, the IC50 in the test on A549 [4] stood at 80 nM; in the test on MCF7 [7], 2000 nM.

Regarding `CCOc1cc2c3cc(OC)c(OC)cc3c(C)[n+](C)c2c2cc(OC)c(OC)cc12`, the IC30 came out at 9000 nM in the test on HT-29 [11], 10000 nM in the test with Caov-3 cell line [10], 1000 nM with MCF7 [12] and 10000 nM in the test with A549 [13]. Moreover, the K in the test on Nucleic Acid [1] came to 700000 M⁻¹; in the test with Nucleic Acid [5], 700000 M⁻¹; in the test with Nucleic Acid [6], 50000 M⁻¹.

Compound `CCOc1cc2c3cc(OC)c(OC)cc3c[n+](C)c2c2cc(OC)c(OS(C)(=O)=O)cc12.CS(=O)(=O)[O-]` yielded an IC30 with HT-29 [11] of 1000 nM. In addition, the K in the test with Nucleic Acid [1] amounted to 250000 M⁻¹; in the test with Nucleic Acid [5] it was 50000 M⁻¹; in the test on Nucleic Acid [6] it was 53000 M⁻¹. Moreover, the figures for the IC50 entry in the test on Caov-3 cell line [8], in the test on A549 [4] and in the test with MCF7 [9] were “Not Active”, 500 nM and “Not Active”, respectively.

These data come from ChEMBL document CHEMBL1134739, “Synthesis, biological activity and comparative analysis of DNA binding affinities and human DNA topoisomerase I inhibitory activities of novel 12-alkoxy-benzo[c]phenanthridinium salts” (Bioorg Med Chem Lett, 2001).
